Assay outcomes from PubChem BioAssay.
An excerpt weighted towards active compounds, which were near 1.3% of everything screened.
Mdm2 ligase inh = Mdm2 E3 ligase (human) inhibition; Q00987; signal enhancement, % at 5 µM; cell-based MDM2 ubiquitination luciferase reporter, 2 h; 0 = plate control, 100 = twice control, blank-subtracted; actives 0.11% (n = 210,000);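 active means signal enhancement of 30% or more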;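 further: luminescence tracks abundance of the self-degrading MDM2-luciferase fusion protein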
Target sequence (Q00987 whole entry, looked up, the tested form may be a part): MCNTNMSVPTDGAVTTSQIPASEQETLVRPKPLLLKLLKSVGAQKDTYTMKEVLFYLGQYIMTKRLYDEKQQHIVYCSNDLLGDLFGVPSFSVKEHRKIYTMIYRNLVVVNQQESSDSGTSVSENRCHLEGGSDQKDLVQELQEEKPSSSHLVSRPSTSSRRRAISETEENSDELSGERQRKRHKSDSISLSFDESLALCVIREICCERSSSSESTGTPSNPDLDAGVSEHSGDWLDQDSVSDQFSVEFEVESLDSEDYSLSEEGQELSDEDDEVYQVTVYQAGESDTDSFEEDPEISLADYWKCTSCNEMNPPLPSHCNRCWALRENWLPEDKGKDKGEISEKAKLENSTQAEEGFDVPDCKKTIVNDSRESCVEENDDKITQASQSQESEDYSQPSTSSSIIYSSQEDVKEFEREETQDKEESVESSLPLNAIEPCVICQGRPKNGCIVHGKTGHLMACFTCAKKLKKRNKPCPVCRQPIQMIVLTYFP
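Assay system: mammalian cells stably expressing self-ubiquitinating, self-degrading MDM2 E3–luciferase fusion. Quantity: 2000 cells in each well. Medium: DMEM culture medium. Compound dosing: single-point 5 µM. Timing: cell settling 4 h, compound treatment 2 h, both 37 °C. Technique: luciferase luminescence. Read-out basis: percent signal gain over controls, blank-subtracted. Benchmarks: plate controls and plate blanks.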
TAG inh = reduces triacylglycerol accumulation in H9c2 cells; inhibition, % at 12.5 µM; Nile Red lipid (TAG) fluorescence; cells loaded with 200 µM oleic acid; AID 651582; actives 0.66% (n = 230,000);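 active means pattern-corrected inhibition of lipid staining of at least 50% with the nuclear-stain viability signal not falling by more than 50%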;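 further: 0% = DMSO wells and 100% = triacsin C control wells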
Hck Nef HTS = human Hck-Nef kinase inhibition; P08631; Recombinant Hck-YEEI plus Nef, Z-Lyte FRET kinase assay; inhibition, % at 20 µM; actives 0.68% (n = 220,000);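 active means Hck-Nef kinase inhibition above about 50%, limit read from the data; inactive means inhibition below that limit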;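 further: 0% = DMSO with Hck plus Nef and 100% = Hck alone without Nef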
PKD1 inh = inhibitors of human PKD1 kinase. PKD1 kinase fluorescence polarization assay. AID 797. actives 0.056% (n = 200,000). inhibition, % (no concentration beside the values); in the data active means inhibition above about 50%
PERK inh = inhibitors of human PERK kinase; Q9NZJ5; CHO PERK-DD fusion, SEAP luminescence translation reporter; inhibition, % at 5.6 µM; actives 0.17% (n = 220,000);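 active means inhibition above the mean inhibition of all tested compounds plus 3 SD, set separately per screening campaign, cut at about 2.9% in these data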;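 further: PERK kinase domain activated by AP20187 dimerizer at 100 nM; 0% = DMSO with dimerizer and 100% = rapamycin at 8.4 µM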
Rad51 HR inh = blocks human Rad51 in homologous recombination; Q06609; hRad51 DNA strand exchange, fluorescence dequenching; AID 1385; actives 0.085% (n = 200,000); inhibition, % at 10 µM;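 active means inhibition above 40% at the single screening dose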;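 further: 0% = DMSO control wells and 100% = blanks with heterologous ssDNA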
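System: hRad51 filaments on single-stranded DNA; reagent: Fluorescein- and BHQ1-tagged 47-mer duplex; compound dosing: one concentration, 10 µM final; timing: filaments 15 min 37 °C, then compound 30 min; measured by: fluorescein emission 520 nm, excitation 485 nm; benchmarks: per-plate controls and blanks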
H9c2 TAG conf = confirmation of triacylglycerol accumulation inhibitors; actives 71% (n = 990); H9c2 lipid accumulation, Nile Red fluorescence; cells loaded with 200 µM oleic acid; shares compounds with TAG inh; inhibition, % at 12.5 µM;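 active means mean inhibition across replicates of 40% or more; inactive means mean inhibition below 40%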;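 further: plate controls were DMSO only wells for no effect and Triacsin C treated wells for full effect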
Starred values were filed as active, the others as inactive; . = no result given; ! = a repeat was not active.

SMILES | Mdm2 ligase inh | TAG inh | Hck Nef HTS | PKD1 inh | PERK inh | Rad51 HR inh | H9c2 TAG conf
CCOc1ccc(N(CC(=O)Nc2nccs2)S(=O)(=O)c2c(C)[nH]c(=O)[nH]c2=O)cc1 | -12.5 | -6.2 | 23.9 | -2.4 | 0.6 | 2.2 | .
COc1ccc2c3c([nH]c2c1)[C@H]1C[C@H]2[C@H](C[C@@H](O)[C@H](OC)[C@H]2C(=O)O)CN1CC3 | . | -9.7 | . | . | . | . | .
COCCNC(=O)c1c(C)cc(C)cc1C | -2.6 | 2.0 | 1.4 | 3.3 | -0.2 | -6.9 | .
Cc1nn2c(NCc3ccccn3)c3c(nc2c1-c1ccccc1)CCC3 | . | 61.2* | 13.5 | . | -0.4 | 9.5 | 40.1*
O=C(c1ccc2c3c(cccc13)CC2)C1CCCN(Cc2cccnc2)C1 (stereo unspecified) | 2.1 | -7.7 | 16.8 | -4.6 | -1.6 | 2.9 | .
Clc1ccc(C2Nc3cccc4cccc(c34)N2)c(Cl)c1 | . | 33.8 | . | . | . | . | .
CC(C)NS(=O)(=O)c1ccc(CCC(=O)Nc2cc(Cl)ccc2Oc2ccccc2)cc1 | -2.0 | 51.6* | 3.5 | -4.4 | -0.2 | 9.7 | 34.0
COc1ccc(CCNC(=O)Cc2cc(OCc3ccccc3)c(OC)cc2[N+](=O)[O-])cc1OC | -4.0 | 63.5* | -0.5 | 0.3 | -0.6 | -2.1 | 33.0
CN1CCN(C(=O)c2cnc(Cc3c[nH]c4ccccc34)c(I)c2)CC1 | . | -4.9 | . | . | . | . | .
Cc1ccc(C)c(OCCC(=O)N2CCN(S(=O)(=O)c3ccc([N+](=O)[O-])cc3)CC2)c1 | . | -32.1 | . | . | . | . | .
CCCc1cc(=O)oc2cc(OCC(=O)N(C)C)c(Cl)cc12 | -13.1 | . | -7.0 | -7.9 | -0.4 | 2.9 | .
COc1ccc(C2(CNC(=O)c3ccc(OC)c([N+](=O)[O-])c3)CCCCC2)cc1OC | 3.2 | . | 5.3 | -4.3 | -0.9 | 13.6 | .
Cc1ccc([N+](=O)[O-])cc1N=C(c1ccc([N+](=O)[O-])cc1)N1CCOCC1 | -3.6 | . | 2.7 | 1.4 | 1.2 | -3.3 | .
Cc1ccc(-n2nc(C)c3c(C)c(CCC(=O)Nc4ccc(CN5CCCC5)cc4)c(C)nc32)cc1 | -17.1 | 65.1* | 28.2 | . | -1.7 | 0.6 | 59.1*
Cc1ccc(N2C(=N)/C(=C3/Nc4ccccc4S3)C(c3ccccc3)C2=O)cc1 (stereo unspecified) | -4.2 | . | -0.8 | 3.9 | 0.2 | -29.5 | .
CN(Cc1ccc(Cl)cc1)C(=O)CCl | -5.7 | 51.6* | 15.4 | -9.7 | -0.2 | . | 59.5*
CCOC(=O)c1c(C)[nH]c(C(=O)OCC(=O)NCCc2ccc(OCC)c(OCC)c2)c1C | . | 56.7* | . | . | . | . | 63.1*
O=C(CSc1nc(N2CCCCC2)nc(N2CCCCC2)n1)N1CCN(c2ccccc2)CC1 | . | 60.2* | 2.9 | -12.6 | 0.0 | 7.3 | 27.4
O=C1c2ccccc2C(=O)c2c1ccc(C(=O)N1CCCCC1)c2NCCO | 0.5 | 82.7* | 0.4 | -6.1 | -0.2 | 2.4 | 83.4*
CC(C)c1ccc(NC(=O)Nc2nc(C(N)C3CCCCC3)cs2)cc1 (stereo unspecified) | . | 129.7* | . | . | . | . | 132.7*
CSc1ccc2c(c1)N(CCC1CCCCN1C)c1ccccc1S2 (stereo unspecified) | . | 85.1* | 2.8 | 2.6 | -2.2 | 7.2 | 59.4*
CN(C)c1ccc(NC(=O)Nc2nc(C(N)C3CCCCC3)cs2)cc1 (stereo unspecified) | . | 74.4* | . | . | . | . | 55.6*
O=C(NCC1CC1)c1onc(CSc2ccncc2)c1C(=O)NCC1CC1 | -2.5 | 50.3* | 25.9 | . | . | -0.8 | 31.6
CCN(CC)C(=O)[C@H]1C[C@H](CC(=O)NCCCn2ccnc2)C(=O)N2CCc3c([nH]c4cc(CCC(=O)N(C)C)ccc34)[C@]12C | . | 53.4* | . | . | . | . | -10.3
COc1cccc(/C=C/C(=C2/C(=O)N(c3ccccc3)N=C2C)c2ccc(C)cc2)c1OC | -7.3 | 111.5* | -1.3 | -0.9 | 1.1 | 5.0 | 128.6*
SMILES | Mdm2 ligase inh | TAG inh | Hck Nef HTS | PKD1 inh | PERK inh | Rad51 HR inh | H9c2 TAG conf
O=C(CSc1nc(Nc2ccccc2)nc(N2CCOCC2)n1)N1CCCC1 | -10.9 | 71.3* | 0.6 | -1.8 | 0.1 | 10.9 | 40.9*
CCCCCc1ccc(OCCCC[n+]2ccccc2)c(CCCCC)c1 | -13.2 | 32.5 | 24.5 | -1.4 | 0.4 | 30.7 | .
CCOc1ccc2ncc(C(=O)c3ccc(OC)cc3)c(N3CCN(CC)CC3)c2c1 | 3.2 | -18.1 | 19.3 | -4.9 | 0.5 | -6.2 | .
CC1CCCCN1C(=O)Cn1c(=O)oc2cc(S(=O)(=O)N3CCCC3)ccc21 (stereo unspecified) | . | -0.5 | . | . | . | . | .
O=C(c1ccoc1)N1CCN(c2cc(-c3cccnc3)nc3cc(-c4cccc(Cl)c4)nn23)CC1 | . | 51.8* | . | . | . | . | 41.0*
COc1ccc(C(=O)O)cc1NC(=S)NC(=O)c1ccc(-c2ccc(Cl)cc2)o1 | -8.5 | 28.6 | 36.2 | -2.4 | 1.2 | -61.0 | .
Cc1nn(-c2ccccc2)c(Cl)c1CN(C(=O)CCl)c1cccc2ccccc12 | -3.8 | . | -1.2 | 2.7 | -1.6 | . | .
O=C(NCc1ccc2c3c(cccc13)C(=O)N2)c1cccs1 | -11.7 | 2.2 | -2.8 | . | -1.4 | 0.9 | .
C[C@@H]1CN([C@@H](C)CO)C(=O)c2cc(N(C)C)ccc2O[C@@H]1CN(C)Cc1ccncc1 | . | 61.3* | . | . | . | . | 10.5
CCc1cc(=O)oc2cc3occ(C)c3cc12 | -6.9 | . | 8.4 | -15.6 | 0.9 | 8.4 | .
COc1cc(/C=C2\SC(=Nc3cccnc3)NC2=O)cc(OC)c1OC | 1.6 | -0.6 | 16.8 | . | 1.8 | -188.3 | .
Cc1nn2c(N3CCN(C)CC3)c3c(nc2c1-c1ccccc1)CCCC3 | -6.2 | 57.9* | 2.2 | . | -1.3 | 15.8 | 44.8*
Cc1cccc(NC(=O)C(C)Sc2nc3ccccc3c(=O)n2CCCN2CCOCC2)c1 (stereo unspecified) | . | 52.9* | . | . | . | . | 56.9*
O=C(Cn1nc(C(=O)O)c2ccccc2c1=O)Nc1ccc2c(c1)C(=O)c1ccccc1C2=O | -6.6 | . | 2.3 | . | 2.8 | 9.6 | .
Cc1cc(N/N=C/c2ccc(F)cc2)nc(-n2nc(C)cc2C)n1 | -5.2 | 57.0* | 4.2 | . | -1.8 | . | 53.2*
